The values that follow come from article PMC3844559 (Journal of medicinal chemistry, 2013).

No end group written: not given here. *: point of attachment. X1 = S‑(2,3-bis(palmitoyloxy)-(2R)-propyl)‑R‑cysteinyl, CCCCCCCCCCCCCCCC(=O)OC[C@H](CSC[C@H](N)C(=O)*)OC(=O)CCCCCCCCCCCCCCC Where only a bound is given, the exact number is not on record here.

Series [1] concerns murine models of immunization. The settings on record: cited from earlier work.
The next series concerns rabbit models. The settings on record: cited from earlier work.
For series [2], the system named is ex vivo human blood models. The note with it: cited from earlier work.
The nature of the next series: aqueous solubility. Type of series: physicochemical. The settings on record: water.
Series [3] in a line: stability of aqueous stocks / accelerated stability testing. Type of series: physicochemical. The note with it: for stability of aqueous stocks: aqueous stocks on storage.
The target in a further series is human TLR2 (Homo sapiens, UniProt O60603). Put plainly: human TLR2-specific NF-κB reporter gene assay. The note with it: for EC50: hTLR2-Agonistic Activity (EC50 in nM), human TLR2-specific reporter gene assay; for hTLR2-specific agonistic activity: reporter gene assays. It is filed as cell-based. (Reporter assays use an easily measured gene product as a stand-in for the process of interest.)
Sequence of human TLR2 (O60603 21-784): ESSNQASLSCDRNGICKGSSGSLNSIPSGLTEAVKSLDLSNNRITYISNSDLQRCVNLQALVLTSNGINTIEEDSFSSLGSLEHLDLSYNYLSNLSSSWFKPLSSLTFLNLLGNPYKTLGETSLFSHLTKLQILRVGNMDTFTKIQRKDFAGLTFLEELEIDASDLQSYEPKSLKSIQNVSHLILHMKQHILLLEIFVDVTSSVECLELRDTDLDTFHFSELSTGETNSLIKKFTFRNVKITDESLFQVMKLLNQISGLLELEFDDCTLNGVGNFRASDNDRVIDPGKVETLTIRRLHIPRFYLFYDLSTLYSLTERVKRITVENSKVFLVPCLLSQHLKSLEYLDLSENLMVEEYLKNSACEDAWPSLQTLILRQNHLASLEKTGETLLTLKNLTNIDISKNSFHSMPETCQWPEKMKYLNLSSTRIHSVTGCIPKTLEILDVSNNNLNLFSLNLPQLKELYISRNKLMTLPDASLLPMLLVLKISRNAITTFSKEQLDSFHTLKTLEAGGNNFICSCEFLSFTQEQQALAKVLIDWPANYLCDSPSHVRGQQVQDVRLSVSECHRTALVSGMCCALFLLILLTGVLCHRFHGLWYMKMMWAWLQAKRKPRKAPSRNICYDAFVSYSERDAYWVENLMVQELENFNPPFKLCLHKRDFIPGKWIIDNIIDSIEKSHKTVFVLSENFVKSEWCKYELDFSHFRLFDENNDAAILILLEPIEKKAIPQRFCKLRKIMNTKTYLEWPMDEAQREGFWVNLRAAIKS

In another series the test system is rabbits. The experiment in a line: safety evaluation in rabbits. It is filed as in vivo, rabbit. The method in brief:
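Rabbits (n=3 per group) received test compound 100 μg/dose, LPS 1 μg/dose (positive control) or saline vehicle. Doses were in sterile saline without excipients, 0.5 mL, as an i.v. bolus into the marginal ear vein. Blood was drawn from the contralateral ear at 0, 2 and 6 h for total/differential leukocytes, band forms, hemoglobin and MCH. Core temperature was logged by rectal thermistor probe.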

The test system of series [4] is granulocytes and monocytes in human whole blood. The experiment in a line: CD11b upregulation by flow cytometry in whole human blood. It is filed as cell-based. The note with it: 1 h. The method, boiled down: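 Heparin-anticoagulated whole blood from healthy volunteers was added to serial dilutions of test compound, with reference compounds and fRPMI negative controls, then held 1 h at 37 °C. Cells were stained with CD11b-PE/CD14-APC for 30 min at 4 °C in the dark, then lysed/fixed and washed twice in saline. 100,000 gated events were acquired. Granulocytes were gated by forward/side scatter, monocytes by CD14.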
In general terms: In flow cytometry, cells or beads pass a laser one at a time.

For series [5], the system named is human PBMCs or human whole blood. The experiment in a line: proinflammatory cytokine induction, 5-plex cytometric bead assays. Type of series: cell-based. The settings on record: 5-plex cytometric bead assays (data not shown).
The next series concerns human PBMCs. Put plainly: 41-plex chemokine/cytokine immunoassay in hPBMC. It is filed as cell-based. The settings on record: 12 h, 41-plex immunoassay. The method, boiled down: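 Fresh human PBMCs were isolated on Ficoll-Hypaque gradients from venipuncture blood. Cells were plated at 10⁵ per well, stimulated 12 h with graded concentrations of test compound, with LPS as reference. Supernatants were collected by centrifugation and assayed in duplicate for 41 cytokines/chemokines by magnetic bead multiplex; intra-assay CV was 4–8%. Data are means of duplicates from a representative experiment.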

The subject of another series is patients. The settings on record: cited from earlier work.
Where [6] appears, read: single i.v. bolus, 38 100 μg, LPS 1 μg.

With `CCCCCCCCCCCCCCCC(=O)OCC(CSC[C@H](N)C(=O)N[C@@H](CO)C(=O)O)OC(=O)CCCCCCCCCCCCCCC` (mixture of isomers) [Compound 2, S-[2,3-bis(palmitoyloxy)-(2RS)-propyl]-R-cysteinyl-S-serine], in [1], the adjuvanticity result is “potently adjuvantic”. For the same compound, the “local reactogenicity and pyrogenicity” value in the series on rabbit models is recorded as “devoid of”. The “levels of proinflammatory mediators such as TNF-α, IL-1β and IL-18” value in series [2] (earlier findings) is reported as “virtually undetectable levels”. The “pro-inflammatory activity (TNF-α, IL-1β, IL-6, IL-8 production)” value in [2] (ex vivo human blood models) was “devoid of any detectable pro-inflammatory activity”.
Broadly, the EC50 is the concentration at which the effect is half-maximal. With `CCCCCCCCCCCCCCCC(=O)OCCSC[C@H](NC(C)=O)C(=O)N[C@@H](CCCCN)C(=O)OC` [Compound 10, 2-(((R)-2-Acetamido-3-(((S)-6-amino-1-methoxy-1-oxohexan-2-yl)amino)-3-oxopropyl)thio)ethyl palmitate], in “aqueous solubility”, the “aqueous solubility” value was “highly water soluble”. Moreover, the “stability of aqueous stocks” value in series [3] is recorded as “significant loss of activity of aqueous stocks in less than a week”. The compound further displayed an EC50 on human TLR2 of 1.5 nM.
Regarding `CCCCCCCCCCCCCCCC(=O)OCCSC[C@H](NC(C)=O)C(=O)N[C@@H](COC(=O)[C@@H](N)CCCCN)C(=O)OC` [Compound 12, 2-(((R)-2-Acetamido-3-(((S)-3-(((S)-2,6-diaminohexanoyl)oxy)-1-methoxy-1-oxopropan-2-yl)amino)-3-oxopropyl)thio)ethyl palmitate], the “aqueous solubility” value in the series “aqueous solubility” is “highly water soluble”. Besides, the “stability of aqueous stocks” value in series [3] was “found to be unstable”. Further, on human TLR2, it took 1.5 nM to reach a half-maximal effect (EC50) and the “hTLR2-specific agonistic activity” value is listed as “retained hTLR2-specific agonistic activity”.
On to `CCCCCCCCCCCCCCCC(=O)OCCSC[C@H](NC(C)=O)C(=O)N[C@@H](COS(=O)(=O)O)C(=O)OC` [Compound 13, 2-(((R)-2-Acetamido-3-(((S)-1-methoxy-1-oxo-3-(sulfooxy)propan-2-yl)amino)-3-oxopropyl)thio)ethyl palmitate], for which, in the series “aqueous solubility”, the “aqueous solubility” value is on record as “highly water soluble”. At human TLR2, a half-maximal effect (EC50) was put at 5.84 nM and the “hTLR2-specific agonistic activity” value is recorded as “retained hTLR2-specific agonistic activity”.
For `CCCCCCCCCCCCCCCC(=O)OCCSC[C@H](NC(C)=O)C(=O)N[C@@H](COC(=O)CCC(=O)O)C(=O)OC` [Compound 14, (7S,10R)-10-Acetamido-7-(methoxycarbonyl)-4,9,16-trioxo-5,15-dioxa-12-thia-8-azahentriacontan-1-oic acid], in that order: “highly water soluble”, 0.65 nM and “retained hTLR2-specific agonistic activity”.
`CCCCCCCCCCCCCCCC(=O)OCCSC[C@H](NC(C)=O)C(=O)N[C@@H](COC(=O)c1cccnc1)C(=O)OC` [Compound 15, (S)-2-((R)-2-Acetamido-3-((2-(palmitoyloxy)ethyl)thio)propanamido)-3-methoxy-3-oxopropyl nicotinate]: at human TLR2, the response was half-maximal at 0.75 nM (EC50) and the “hTLR2-specific agonistic activity” value is “retained hTLR2-specific agonistic activity”.
In turn, `CCCCCCCCCCCCCCCC(=O)NCCSC[C@H](NC(C)=O)C(=O)N[C@@H](CO)C(=O)OC` [Compound 22, (S)-Methyl 2-((R)-2-acetamido-3-((2-palmitamidoethyl)thio)propanamido)-3-hydroxypropanoate] gave an EC50 at human TLR2 of 12.8 nM.
Take `CCCCCCCCCCCCCc1cn(CCSC[C@H](NC(C)=O)C(=O)N[C@@H](CO)C(=O)OC)nn1` [Compound 24, (S)-Methyl 2-((R)-2-acetamido-3-((2-(4-tridecyl-1H-1,2,3-triazol-1-yl)ethyl)thio)propanamido)-3-hydroxypropanoate]: the EC50 on human TLR2 is 290 nM.
On to `CCCCCCCCCCCCCCCCn1cc(CCSC[C@H](NC(C)=O)C(=O)N[C@@H](CO)C(=O)OC)nn1` [Compound 27, (S)-Methyl 2-((R)-2-acetamido-3-((2-(1-hexadecyl-1H-1,2,3-triazol-4-yl)ethyl)thio)propanamido)-3-hydroxypropanoate], for which the EC50 at human TLR2 worked out at 1020 nM.
At human TLR2, `CCCCCCCCCCCCCCCCOC(=O)NCCSC[C@H](NC(C)=O)C(=O)N[C@@H](CO)C(=O)OC` [Compound 34, (2S,5R)-Methyl 5-acetamido-2-(hydroxymethyl)-4,11-dioxo-12-oxa-7-thia-3,10-diazaoctacosan-1-oate] had an EC50 of 0.065 nM.
Usually solubility stands for how much of the substance goes into solution per volume. The low end stands for a poorly soluble substance, the high end for a readily soluble substance. In “aqueous solubility”, `CCCCCCCCCCCCCCCCOC(=O)NCCSC[C@H](NC(C)=O)C(=O)N[C@@H](CO)C(=O)NCCCN(C)C` [Compound 38, Hexadecyl ((8S,11R)-11-acetamido-8-(hydroxymethyl)-2-methyl-7,10-dioxo-13-thia-2,6,9-triazapentadecan-15-yl)carbamate] came in with a solubility above 10000 µg/mL. Moreover, the “chemical stability under accelerated stability testing conditions” value in [3] (accelerated stability testing) was “retained excellent chemical stability”. Further, in the series with rabbits (setting [6]), the “pyrogenicity (febrile response, core temperature)” value is listed as “did not induce any such effects”; the “total leukocyte and lymphocyte counts in peripheral blood” value is on record as “did not induce any such effects”. Besides, in the series on rabbits (up to 100 μg/animal, intramuscular or intravenous bolus), the “observable adverse effects, dose-escalation study” value is “did not result in any observable adverse effects”. Also, in series [4] (CD14+ gated), the “CD11b upregulation in monocytes” value was “strong monocytic CD11b upregulation”. In series [4] (relative to 2), the “CD11b upregulation in neutrophils (granulocytes)” value was “upregulated CD11b very potently”. For the same compound, in [5], the proinflammatory cytokine signatures result was “could not detect any significant proinflammatory cytokine signatures”. In addition, the “chemokine induction (MCP-1, MCP-3, MDC, IL-8)” value in the series on human PBMCs is recorded as “prominent biphasic induction”. The same compound yielded an EC50 on human TLR2 of 0.25 nM.
Take “S-[2,3-bis(palmitoyloxy)-(2R)-propyl]-R-cysteinyl-GNNDESNISFKEK (X1-GNNDESNISFKEK) [Compound 1]”: the “well tolerated dose, intra-tumoral injection” value in the series with patients (ten patients with pancreas carcinomas, 20–30 μg injected during surgery) was “up to 20 μg”. In addition, in the series on patients (ten patients with pancreas carcinomas, 20–30 μg), the “systemic side effects, intra-tumoral injection” value is listed as “no systemic side effects were noted”. In the series with patients (twelve patients, 0.125–1.0 μg), the “systemic side effects, application on punch biopsy skin lesions” value was “other than transient and self-limited erythema, no systemic side effects were noted”.
